pIC50: −log10 of the molar value. ≈ marks a conversion by molar mass, not a printed value.
Legend:
[1] = Metabolic stability in CD-1 mouse liver microsomes assessed as parent compound remaining at 3 uM after 2 hrs by LC-MS/MS analysis
[2] = Apparent permeability across basolateral to apical side in human Caco2 cells at 2 uM after 2 hrs by lucifer yellow dye-based LC-MS/MS analysis; settings: caco-2, 2 h
[3] = Metabolic stability in human liver microsomes assessed as parent compound remaining at 3 uM after 2 hrs by LC-MS/MS analysis
[4] = Apparent permeability across basolateral to apical side in human Caco2 cells assessed as mean drug recovery at 2 uM after 2 hrs by lucifer yellow dye-based LC-MS/MS analysis; settings: Caco-2
[5] = Apparent permeability across apical to basolateral side in human Caco2 cells assessed as mean drug recovery at 2 uM after 2 hrs by lucifer yellow dye-based LC-MS/MS analysis; settings: caco-2, 2 h
[6] = Apparent permeability across apical to basolateral side in human Caco2 cells at 2 uM after 2 hrs by lucifer yellow dye-based LC-MS/MS analysis; settings: caco-2, 2 h
[7] = Metabolic stability in CD-1 mouse plasma assessed as parent compound remaining at 3 uM after 2 hrs by LC-MS/MS analysis
Clostridioides difficile = experiment: Antibacterial activity against Clostridium difficile 630 ATCC BAA-1382 by broth microdilution assay; assay type: functional
Method in brief: (§1)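 Broth microdilution run essentially per an earlier report. MIC taken as the lowest concentration with no visible growth. Replicates typically agreed within one 2-fold dilution. The median MIC is reported, with a range where the median fell between two tested concentrations.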

[8] = Metabolic stability in human plasma assessed as parent compound remaining at 3 uM after 2 hrs by LC-MS/MS analysis
[9] = Protein binding in human plasma at 5 uM after 30 mins by LC-MS/MS analysis based ultrafiltration method; settings: 0.5 h
[10] = system: Mycobacterium tuberculosis; experiment: Antibacterial activity against non-replicating Mycobacterium tuberculosis H37Rv after 5 days under hypoxic condition by resazurin dye-based fluorescence assay; assay type: functional; settings: 120 h
Method in brief: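 Same H37Rv inoculum (OD600 0.001, ~2 x 10^4 CFU/mL) in 7H9S with serially diluted compound. Plates held 5 days at 0.1% oxygen, then resazurin plus Tween-80 added.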

Giardia intestinalis = experiment: Antiparasitic activity against Giardia lamblia WB trophozoites after 24 to 48 hrs by CellTiter-Glo luminescent cell viability assay; settings: Giardia duodenalis; for IC50: read-out: pIC50 (converted)
Entamoeba histolytica = experiment: Antiparasitic activity against Entamoeba histolytica HM-1:IMSS trophozoites after 24 to 48 hrs by CellTiter-Glo luminescent cell viability assay; assay type: functional, organism-based; settings: for pIC50: read-out: IC50; for IC50: read-out: pIC50 (converted)
Method in brief: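 Axenic trophozoites were kept in TYI-S-33 with penicillin (100 U/mL) and streptomycin (100 µg/mL) and harvested in log phase. 5000 parasites per well were exposed to a final 8-point two-fold series of 0.39–50 µM, from 10 mM DMSO stocks. Plates were incubated 24–48 h at 37 °C under anaerobic conditions. ATP luminescence viability was read in triplicate. Percent inhibition is given at the highest concentration tested.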

[11] = system: Mycobacterium tuberculosis; experiment: Antibacterial activity against Mycobacterium tuberculosis H37Rv after 5 days under normoxic condition by resazurin dye-based fluorescence assay; assay type: functional, organism-based
Method in brief: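 H37Rv grown in 7H9/ADC/glycerol/Tyloxapol to mid-exponential phase, diluted to OD600 0.001 (~2 x 10^4 CFU/mL) in 7H9S with serially diluted compound. Incubated 5 days at 37 °C, then resazurin and Tween-80 added. Fluorescence (ex 530/em 590 nm) read after 24 h, normalised to no-drug and no-bacteria wells.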

[12] = system: Trypanosoma brucei brucei; experiment: Antiparasitic activity against bloodstream form of Trypanosoma brucei brucei strain 427 after 48 hrs by resazurin dye-based assay; assay type: functional, organism-based; settings: strain 427, 48 h; for pIC50: read-out: IC50; for IC50: read-out: pIC50 (converted)
Staphylococcus aureus = experiment: Antibacterial activity against methicillin-resistant Staphylococcus aureus ATCC […] by broth microdilution assay; assay type: functional
Pseudomonas aeruginosa = experiment: Antibacterial activity against Pseudomonas aeruginosa ATCC 27853 by broth microdilution assay; assay type: functional; method in brief: as §1
Klebsiella pneumoniae = experiment: Antibacterial activity against Klebsiella pneumoniae 700603 by broth microdilution assay; assay type: functional; method in brief: as §1
Cryptococcus neoformans = experiment: Antifungal activity against Cryptococcus neoformans H99 ATCC […] broth microdilution assay; assay type: functional; settings: var. grubii H99 ATCC 208821; method in brief: as §1
HEK293 = experiment: Cytotoxicity against HEK293 cells after 24 hrs by resazurin dye-based fluorescence assay; assay type: cell-based; settings: human, hek293, 24 h
Method in brief: (§2)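 HEK293 (3000/well) and HepG2 (5000/well) were grown 24 h in DMEM with 10% FBS at 37 °C, 5% CO2. Cells were then exposed 24 h to a dilution series up to 100 µM (0.5% DMSO). 5 µM resazurin was added for 2 h, read at ex 560/em 590. 1% Triton X-100 served as lysis control. CC50 was derived from the curves.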

Escherichia coli = experiment: Antibacterial activity against Escherichia coli ATCC 25922 by broth microdilution assay; assay type: functional; method in brief: as §1
HepG2 = experiment: Cytotoxicity against human HepG2 cells after 24 hrs by resazurin dye-based fluorescence assay; assay type: cell-based; settings: hepg2, 24 h; method in brief: as §2
Candida albicans = experiment: Antifungal activity against Candida albicans ATCC 90028 by broth microdilution assay; assay type: functional; method in brief: as §1
Acinetobacter baumannii = experiment: Antibacterial activity against Acinetobacter baumannii ATCC 19606 by broth microdilution assay; assay type: functional; settings: ATCC 19606 = CIP 70.34 = JCM 6841; method in brief: as §1
[13] = system: Trypanosoma brucei brucei; experiment: Antiparasitic activity against bloodstream form of Trypanosoma brucei brucei strain 427 assessed as inhibition of parasitic growth at 40 uM after 48 hrs by resazurin dye-based assay relative to control; assay type: functional; settings: strain 427, 48 h, read-out: GI
[14] = system: Mycobacterium tuberculosis; experiment: Antibacterial activity against Mycobacterium tuberculosis H37Rv assessed as inhibition of bacterial growth at 32 ug/ml after 5 days under normoxic condition by resazurin dye-based fluorescence assay relative to control; assay type: functional; settings: 120 h, read-out: GI

SMILES: O=c1c2nc([N+](=O)[O-])cn2ccn1Cc1cccc(OC(F)(F)F)c1
- Stability [1]: > 99%
- Papp [2]: 24 ×10⁻⁶ cm/s
- Stability [3]: > 99%
- recovery at 2 h, 2 µM [4]: 99%
- Drug recovery [5]: 88%
- Papp [6]: 24 ×10⁻⁶ cm/s
- Stability [7]: 97%
- MIC (Clostridioides difficile): > 64 µg/mL
- Stability [8]: > 99%

SMILES: O=[N+]([O-])c1cn2c(n1)OC[C@@H](OCc1ccc(OC(F)(F)F)cc1)C2 [PRETOMANID]
- Papp [2]: 22 ×10⁻⁶ cm/s
- recovery at 2 h, 2 µM [4]: 101%
- Drug recovery [5]: 81%
- Papp [6]: 29 ×10⁻⁶ cm/s

SMILES: Cc1cn2cc([N+](=O)[O-])nc2c(=O)n1Cc1ccc(OC(F)(F)F)cc1
- Stability [1]: > 99%
- Stability [3]: > 99%
- PPB [9]: 98%
- MIC [10]: > 32 µg/mL
- pIC50 (Giardia intestinalis): 5.24
- IC50 (Giardia intestinalis): 6.31 µM
- pIC50 (Entamoeba histolytica): < 4.30
- IC50 (Entamoeba histolytica): > 50.1 µM
- Stability [7]: 99%
- MIC [11]: >32 µg/mL
- pIC50 [12]: 6.39
- IC50 [12]: 3.98 µM
- Stability [8]: 92%

SMILES: O=c1c2nc([N+](=O)[O-])cn2ccn1Cc1ccc(F)cc1
- MIC (Staphylococcus aureus): > 32 µg/mL
- Stability [1]: > 99%
- Stability [3]: 99%
- MIC (Pseudomonas aeruginosa): > 32 µg/mL
- MIC (Klebsiella pneumoniae): > 32 µg/mL
- PPB [9]: 82%
- MIC [10]: 2 µg/mL (≈ 6.94 µM)
- MIC (Cryptococcus neoformans): > 32 µg/mL
- CC50 (HEK293): > 100 µM
- pIC50 (Giardia intestinalis): 5.19
- IC50 (Giardia intestinalis): 6.31 µM
- pIC50 (Entamoeba histolytica): < 4.30
- MIC (Escherichia coli): > 32 µg/mL
- Stability [7]: > 99%
- CC50 (HepG2): > 100 µM
- MIC (Candida albicans): > 32 µg/mL
- MIC (Acinetobacter baumannii): > 32 µg/mL
- MIC [11]: 1 µg/mL (≈ 3.47 µM)
- pIC50 [12]: 5.54
- IC50 [12]: 3.16 µM
- MIC (Clostridioides difficile): > 64 µg/mL
- Stability [8]: 98%

SMILES: Cc1cn2cc([N+](=O)[O-])nc2c(OCc2ccc(OC(F)(F)F)cc2)n1
- Stability [1]: 7.9%
- Stability [3]: 69%
- PPB [9]: > 99%
- MIC [10]: > 32 µg/mL
- pIC50 (Giardia intestinalis): 5.13
- IC50 (Giardia intestinalis): 7.94 µM
- pIC50 (Entamoeba histolytica): 5.02
- IC50 (Entamoeba histolytica): 10 µM
- Stability [7]: > 99%
- MIC [11]: >32 µg/mL
- pIC50 [12]: < 4.40
- IC50 [12]: > 39.8 µM
- Stability [8]: 94%

SMILES: O=c1[nH]ccn2cc([N+](=O)[O-])nc12
- inhibition of growth at 40 µM [13]: 97%
- MIC (Staphylococcus aureus): > 32 µg/mL
- MIC (Pseudomonas aeruginosa): > 32 µg/mL
- MIC (Klebsiella pneumoniae): > 32 µg/mL
- MIC [10]: > 32 µg/mL
- MIC (Cryptococcus neoformans): > 32 µg/mL
- CC50 (HEK293): > 100 µM
- pIC50 (Giardia intestinalis): < 4.60
- IC50 (Giardia intestinalis): > 25.1 µM
- MIC (Escherichia coli): > 32 µg/mL
- CC50 (HepG2): > 100 µM
- MIC (Candida albicans): > 32 µg/mL
- MIC (Acinetobacter baumannii): > 32 µg/mL
- MIC [11]: >32 µg/mL

SMILES: CC(C)NCC(O)COc1cccc2ccccc12 (configuration not stated) [PROPRANOLOL]
- Drug recovery [5]: 70%

SMILES: Cc1ccc(CCn2ccn3cc([N+](=O)[O-])nc3c2=O)cc1
- MIC (Staphylococcus aureus): > 32 µg/mL
- MIC (Pseudomonas aeruginosa): > 32 µg/mL
- MIC (Klebsiella pneumoniae): > 32 µg/mL
- MIC [10]: > 32 µg/mL
- MIC (Cryptococcus neoformans): > 32 µg/mL
- CC50 (HEK293): > 100 µM
- inhibition of growth at 32 µg/mL [14]: 78%
- pIC50 (Giardia intestinalis): 5.49
- IC50 (Giardia intestinalis): 3.16 µM
- MIC (Escherichia coli): > 32 µg/mL
- CC50 (HepG2): > 100 µM
- MIC (Candida albicans): > 32 µg/mL
- MIC (Acinetobacter baumannii): > 32 µg/mL
- pIC50 ([11]; Mycobacterium tuberculosis, H37Rv, 120 h): 5.40
- pIC50 [12]: < 4.40
- IC50 [12]: > 39.8 µM

From ChEMBL document CHEMBL4382237, “Design, Synthesis, and Biological Evaluation of 2-Nitroimidazopyrazin-one/-es with Antitubercular and Antiparasitic Activity” (J Med Chem, 2018)
